pIC50: −log10 of the molar value.
Key:
[1] = target: T1, Sphingosine 1-phosphate receptor 1 (Homo sapiens, UniProt P21453); experiment: Antagonist activity at S1P1 receptor expressed in HEK293 cells assessed as inhibition of S1P-induced cAMP response after 90 mins by spectrophotometry; assay type: functional, cell-based
Cytochrome P450 2C9 = Cytochrome P450 2C9 (Homo sapiens, UniProt P11712); experiment: Inhibition of human CYP2C9 using tolbutamide as substrate by LC/MS/MS analysis; assay type: ADME
Chain of Cytochrome P450 2C9 (P11712 whole entry): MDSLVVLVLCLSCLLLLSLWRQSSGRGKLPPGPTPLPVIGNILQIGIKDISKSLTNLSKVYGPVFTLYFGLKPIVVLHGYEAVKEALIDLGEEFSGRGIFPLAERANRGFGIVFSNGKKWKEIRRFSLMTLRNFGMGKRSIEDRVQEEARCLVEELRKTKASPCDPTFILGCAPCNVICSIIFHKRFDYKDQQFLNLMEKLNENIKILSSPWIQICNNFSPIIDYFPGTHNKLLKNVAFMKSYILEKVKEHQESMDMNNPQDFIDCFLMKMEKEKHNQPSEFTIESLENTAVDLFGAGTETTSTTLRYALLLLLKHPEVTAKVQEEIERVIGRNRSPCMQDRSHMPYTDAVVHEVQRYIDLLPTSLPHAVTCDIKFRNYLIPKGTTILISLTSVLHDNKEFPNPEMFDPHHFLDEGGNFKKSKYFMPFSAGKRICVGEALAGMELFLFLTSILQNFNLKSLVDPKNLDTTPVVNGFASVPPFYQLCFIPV
Procedure, shortened: (§1)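 Pooled human liver microsomes in 100 mM potassium phosphate, pH 7.4, at 37 °C with 1000 µM NADPH for 15 min. Microsomes 0.15 mg/mL for CYP2C9 and CYP2D6, 0.25 mg/mL for CYP3A4. Inhibitor tested at six concentrations (0.2–50 µM). Reactions quenched with acetonitrile; metabolite measured by LC/MS/MS; IC50 from 4-parameter sigmoidal fit.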

Cytochrome P450 2D6 = Cytochrome P450 2D6 (Homo sapiens, UniProt P10635); experiment: Inhibition of human CYP2D6 using bufuralol as substrate by LC/MS/MS analysis; assay type: ADME; procedure, shortened: as §1
Chain of Cytochrome P450 2D6 (P10635 whole entry): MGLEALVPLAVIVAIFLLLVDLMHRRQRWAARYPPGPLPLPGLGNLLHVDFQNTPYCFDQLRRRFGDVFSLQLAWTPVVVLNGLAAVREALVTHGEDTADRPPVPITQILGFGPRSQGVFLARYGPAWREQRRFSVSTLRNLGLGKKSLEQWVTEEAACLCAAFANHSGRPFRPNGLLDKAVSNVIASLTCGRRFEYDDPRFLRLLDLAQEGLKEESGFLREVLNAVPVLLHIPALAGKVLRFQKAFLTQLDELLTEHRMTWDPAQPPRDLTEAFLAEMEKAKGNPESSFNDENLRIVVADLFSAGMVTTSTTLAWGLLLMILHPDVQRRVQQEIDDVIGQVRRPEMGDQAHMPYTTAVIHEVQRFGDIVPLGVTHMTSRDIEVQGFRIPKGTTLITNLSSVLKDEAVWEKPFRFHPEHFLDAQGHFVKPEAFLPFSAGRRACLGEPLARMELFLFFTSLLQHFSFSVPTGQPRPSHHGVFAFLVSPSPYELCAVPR

Cytochrome P450 3A4 = Cytochrome P450 3A4 (Homo sapiens, UniProt P08684); experiment: Inhibition of human CYP3A4 using testosterone as substrate by LC/MS/MS analysis; assay type: ADME; procedure, shortened: as §1
Chain of Cytochrome P450 3A4 (P08684 whole entry): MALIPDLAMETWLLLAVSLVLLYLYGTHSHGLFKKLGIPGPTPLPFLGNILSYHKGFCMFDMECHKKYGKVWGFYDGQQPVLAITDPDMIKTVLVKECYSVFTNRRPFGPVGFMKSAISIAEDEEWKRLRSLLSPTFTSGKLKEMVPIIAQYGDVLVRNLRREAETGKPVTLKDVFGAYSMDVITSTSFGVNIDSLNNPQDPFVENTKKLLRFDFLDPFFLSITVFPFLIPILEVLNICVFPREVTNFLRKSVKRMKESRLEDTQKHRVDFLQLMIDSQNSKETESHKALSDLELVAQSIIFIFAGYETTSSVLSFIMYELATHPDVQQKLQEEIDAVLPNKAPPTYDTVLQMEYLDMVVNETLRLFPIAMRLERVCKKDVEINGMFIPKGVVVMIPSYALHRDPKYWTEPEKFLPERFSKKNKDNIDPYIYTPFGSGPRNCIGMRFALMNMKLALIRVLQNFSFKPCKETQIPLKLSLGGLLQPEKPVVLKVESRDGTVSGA

[2] = target: T1, Sphingosine 1-phosphate receptor 1; experiment: Antagonist activity at S1P1 receptor expressed in HEK293 cells assessed as inhibition of S1P-induced tango beta-arrestin recruitment preincubated for 30 mins prior S1P addition measured after 16 to 18 hrs by luciferase reporter gene assay; assay type: functional, cell-based
[3] = target: Sphingosine 1-phosphate receptor 2 (Homo sapiens, UniProt O95136); experiment: Antagonist activity at S1P2 receptor expressed in HEK293 cells assessed as inhibition of S1P-induced tango beta-arrestin recruitment preincubated for 30 mins prior S1P addition measured after 16 to 18 hrs by luciferase reporter gene assay; assay type: functional, cell-based
Chain of Sphingosine 1-phosphate receptor 2 (O95136 whole entry): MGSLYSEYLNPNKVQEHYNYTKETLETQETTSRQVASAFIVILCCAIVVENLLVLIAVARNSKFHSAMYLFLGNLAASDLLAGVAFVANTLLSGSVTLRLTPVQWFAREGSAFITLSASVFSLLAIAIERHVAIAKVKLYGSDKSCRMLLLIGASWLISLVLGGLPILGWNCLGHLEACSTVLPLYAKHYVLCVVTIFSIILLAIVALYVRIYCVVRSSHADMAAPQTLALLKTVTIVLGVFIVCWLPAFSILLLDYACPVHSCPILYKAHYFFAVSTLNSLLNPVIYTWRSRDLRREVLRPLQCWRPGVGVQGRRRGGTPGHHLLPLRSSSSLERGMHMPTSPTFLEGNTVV

[4] = target: Sphingosine 1-phosphate receptor 3 (Homo sapiens, UniProt Q99500); experiment: Antagonist activity at S1P3 receptor expressed in HEK293 cells assessed as inhibition of S1P-induced tango beta-arrestin recruitment preincubated for 30 mins prior S1P addition measured after 16 to 18 hrs by luciferase reporter gene assay; assay type: functional, cell-based
Chain of Sphingosine 1-phosphate receptor 3 (Q99500 whole entry): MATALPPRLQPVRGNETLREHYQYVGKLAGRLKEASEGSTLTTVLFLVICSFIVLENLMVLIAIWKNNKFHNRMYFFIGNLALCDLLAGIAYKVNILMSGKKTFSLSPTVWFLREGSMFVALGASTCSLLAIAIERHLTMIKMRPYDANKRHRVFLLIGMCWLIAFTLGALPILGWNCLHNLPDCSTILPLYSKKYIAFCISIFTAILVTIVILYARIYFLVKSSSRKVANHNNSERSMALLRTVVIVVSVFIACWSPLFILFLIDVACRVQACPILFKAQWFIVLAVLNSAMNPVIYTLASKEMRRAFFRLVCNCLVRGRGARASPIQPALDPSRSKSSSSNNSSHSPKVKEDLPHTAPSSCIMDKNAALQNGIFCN

[5] = Drug uptake in nu/nu homozygous mouse plasma at 100 mg/kg, po as a solution in 10% EtOH/40% PEG400/water + 1:1 HCl after 1 hr by HPLC/MS/MS analysis; assay type: ADME, organism-based; parameters: dose 100 mg/kg, route oral
Procedure, shortened: (§2)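 Female Nu/Nu mice (~8 wk, 20-22 g) given a single 100 mpk oral dose at 10 mL/kg. Vehicles: 10% EtOH/45% or 40% PEG400/water + 1 molar equiv HCl, 10% EtOH/40% PEG400/20% Captisol + HCl, or 10% NMP/90% corn oil. Heparinized blood collected 1 and 4 h post-dose; plasma analysed by HPLC/MS/MS.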

[6] = Drug uptake in nu/nu homozygous mouse plasma at 100 mg/kg, po as a solution in 10% EtOH/40% PEG400/water + 1:1 HCl after 4 hrs by HPLC/MS/MS analysis; assay type: ADME, organism-based; parameters: dose 100 mg/kg, route oral; procedure, shortened: as §2
[7] = Metabolic stability of the compound in mouse liver microsomes assessed as compound oxidation measuring disappearance of compound at 15 uM after 30 mins by LC/MS/MS analysis; assay type: ADME, Microsome; conditions: read-out: Drug degradation
Procedure, shortened: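 Incubated in duplicate for 30 min at 37 °C: 15 µM compound, 0.15% DMSO, 0.5 mg/mL mouse liver microsomes, 1 mM NADPH, 100 mM potassium phosphate pH 7.4. Stopped with acetonitrile containing 0.1% formic acid. Parent remaining measured by LC/MS/MS; disappearance calculated relative to no-NADPH controls.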

[8] = Antitumor activity against human MDA-MB-231T cells xenografted in athymic nude mouse assessed as tumor growth inhibition at 300 mg/kg, po qd for 14 days post implantation measured for 14 days; assay type: functional; conditions: 336 h, read-out: TGI
Procedure, shortened: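 MDA-MB-231T cells grown in DMEM with 10% FBS. 1 x 10⁶ cells in ice-cold HBSS implanted into the mammary fat pad of female athymic nude (NCr) mice, 5-8 wk. Daily oral dosing at 10 mL/kg, solutions made fresh daily. Tumor weight measured twice weekly; TGI calculated against vehicle and staging-day weights; 2-tailed t-test, p<0.05.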

Mus musculus = experiment: Toxicity in athymic nude mouse xenografted with human MDA-MB-231T cells assessed as body weight loss at 300 mg/kg, po qd for 14 days post implantation measured for 14 days; assay type: organism-based; parameters: dose 300 mg/kg, route oral; conditions: in vivo, 336 h
Procedure, shortened: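 Female NCr athymic nude mice bearing mammary fat pad MDA-MB-231T tumors (1 x 10⁶ cells). Dosed orally once daily at 10 mL/kg from fresh solutions. Body weights recorded daily; clinical signs and survival monitored daily.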

[9] = Drug uptake in nu/nu homozygous mouse plasma at 100 mg/kg, po as a suspension in 10% NMP/corn oil after 4 hrs by HPLC/MS/MS analysis; assay type: ADME, organism-based; parameters: dose 100 mg/kg, route oral; procedure, shortened: as §2
[10] = Drug uptake in nu/nu homozygous mouse plasma at 100 mg/kg, po as a suspension in 10% NMP/corn oil after 24 hrs by HPLC/MS/MS analysis; assay type: ADME, organism-based; parameters: dose 100 mg/kg, route oral
[11] = Drug uptake in nu/nu homozygous mouse plasma at 100 mg/kg, po after 1 hr by HPLC/MS/MS analysis; assay type: ADME, organism-based; parameters: dose 100 mg/kg, route oral; procedure, shortened: as §2
[12] = Drug uptake in nu/nu homozygous mouse plasma at 100 mg/kg, po after 4 hrs by HPLC/MS/MS analysis; assay type: ADME, organism-based; parameters: dose 100 mg/kg, route oral; procedure, shortened: as §2

T1 sequence (P21453 whole entry): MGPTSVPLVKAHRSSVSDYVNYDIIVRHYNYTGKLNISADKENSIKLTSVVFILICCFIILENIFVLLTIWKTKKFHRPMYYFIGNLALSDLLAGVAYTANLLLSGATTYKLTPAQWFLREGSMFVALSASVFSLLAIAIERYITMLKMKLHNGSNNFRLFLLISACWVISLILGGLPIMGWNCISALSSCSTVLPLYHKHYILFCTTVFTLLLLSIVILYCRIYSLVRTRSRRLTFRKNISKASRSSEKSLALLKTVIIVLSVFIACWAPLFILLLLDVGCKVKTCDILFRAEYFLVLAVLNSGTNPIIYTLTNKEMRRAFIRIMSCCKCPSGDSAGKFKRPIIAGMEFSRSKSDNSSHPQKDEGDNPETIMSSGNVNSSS

## O=C(Nc1ccc(Oc2ccc(F)cc2)cc1)[C@@H]1C[C@H](Cc2ccc(F)cc2)CN1C(=O)Cn1cncn1
[1]
  pIC50: 7.32
Cytochrome P450 2C9
  pIC50: 5.87
Cytochrome P450 2D6
  pIC50: 5.42
Cytochrome P450 3A4
  pIC50: < 4.70

## O=C(Cc1c[nH]cn1)N[C@@H](COCc1ccccc1)C(=O)Nc1ccc(Oc2ccc(F)cc2)cc1
[1]
  pIC50: 7.89
[2]
  pIC50: 6.55
[3]
  pIC50: < 5.00
[4]
  pIC50: < 5.00
[5]
  concentration at 1 h: 8 µM
[6]
  concentration at 4 h: 3 µM
[7]
  metabolised at 0.5 h, 15 µM: 9%
[8]
  inhibition in vivo at 300 mg/kg: 54%
Mus musculus
  Activity: Non-toxic

## O=C(Cc1cnc[nH]1)N[C@@H](Cc1ccccc1)C(=O)Nc1ccc(Oc2ccc(Cl)cc2)cc1
[1]
  pIC50: 6.49

## O=C(Nc1ccc(Oc2ccc(F)cc2)cc1)[C@@H]1C[C@@H](Cc2ccccc2)CN1C(=O)Cn1cncn1
[1]
  pIC50: 8.17
[2]
  pIC50: 7.35
[3]
  pIC50: < 5.00
[4]
  pIC50: < 5.00
[9]
  concentration at 4 h: 86.4 µM
[7]
  metabolised at 0.5 h, 15 µM: 13%
[10]
  concentration at 24 h: 8.3 µM
Cytochrome P450 2C9
  pIC50: 5.64
Cytochrome P450 2D6
  pIC50: 6.41
Cytochrome P450 3A4
  pIC50: < 4.70

## O=C(Nc1ccc(Oc2ccc(F)cc2)cc1)[C@@H]1C[C@@H](c2ccccc2)CN1C(=O)Cc1cnc[nH]1
[1]
  pIC50: 6.80
[9]
  concentration at 4 h: 27.2 µM
[10]
  concentration at 24 h: 5 µM
Cytochrome P450 2C9
  pIC50: 6.67
Cytochrome P450 2D6
  pIC50: 6.18
Cytochrome P450 3A4
  pIC50: 6.52

## CN(CC(=O)NC(COCc1ccccc1)C(=O)Nc1ccc(Oc2ccccc2)cc1)C(=O)c1ccccc1 (racemic)
[1]
  pIC50: 6.14
[2]
  pIC50: 5.55
[3]
  pIC50: < 5.00
[4]
  pIC50: < 5.00
[11]
  concentration at 1 h: < 0.019 µM
[12]
  concentration at 4 h: < 0.019 µM
[7]
  metabolised at 0.5 h, 15 µM: 89%

## O=C(Nc1ccc(Oc2ccc(F)cc2)cc1)[C@@H]1C[C@@H](Cc2ccc(F)cc2)CN1C(=O)Cn1cncn1
[1]
  pIC50: 8.24
[2]
  pIC50: 7.89
[3]
  pIC50: < 5.00
[4]
  pIC50: < 5.00
[9]
  concentration at 4 h: 104 µM
[7]
  metabolised at 0.5 h, 15 µM: 8%
[10]
  concentration at 24 h: 18 µM
Cytochrome P450 2C9
  pIC50: 5.66
Cytochrome P450 2D6
  pIC50: 5.13
Cytochrome P450 3A4
  pIC50: 4.90

## O=C(CCCC(=O)c1cccs1)NC(COCc1ccccc1)C(=O)Nc1ccc(Oc2ccccc2)cc1 (racemic)
[1]
  pIC50: 6.54

## O=C(Cc1cnc[nH]1)N[C@@H](COCc1ccccc1)C(=O)Nc1ccc(Oc2ccccc2Cl)cc1
[1]
  pIC50: < 5.00

## O=C(Nc1ccc(Oc2ccc(F)cc2)cc1)[C@@H]1CN(Cc2ccccc2)CCN1C(=O)Cc1cnc[nH]1
[1]
  pIC50: 7.08
[9]
  concentration at 4 h: 6.3 µM
[10]
  concentration at 24 h: 9.2 µM

## O=C(Cc1cnc[nH]1)N[C@@H](CCCc1ccccc1)C(=O)Nc1ccc(Oc2ccccc2)cc1
[1]
  pIC50: 7.85

## CN(C(=O)[C@H](COCc1ccccc1)NC(=O)Cc1cnc[nH]1)c1ccc(Oc2ccccc2)cc1
[1]
  pIC50: 5.08

## O=C(Nc1ccc(Oc2ccc(F)cc2)cc1)[C@H]1C[C@H](Cc2ccc(F)cc2)CN1C(=O)Cn1ccnn1
[1]
  pIC50: < 6.00

## O=C(Cc1ccccc1F)N[C@@H](COCc1ccccc1)C(=O)Nc1ccc(Oc2ccccc2)cc1
[1]
  pIC50: 6.30

## CN(CC(=O)N[C@@H](COCc1ccccc1)C(=O)Nc1ccc(Oc2ccccc2)cc1)C(=O)c1ccccc1
[1]
  pIC50: 6.26

## Cn1cnc(CC(=O)N[C@@H](COCc2ccccc2)C(=O)Nc2ccc(Oc3ccccc3)cc2)c1
[1]
  pIC50: 6.64

## O=C(NC(COCc1ccccc1)C(=O)Nc1ccc(Oc2ccccc2)cc1)C1CC1 (racemic)
[1]
  pIC50: 6.53

## O=C(Cc1cnc[nH]1)N[C@@H](COCc1ccccc1)C(=O)Nc1ccc2oc3ccccc3c2c1
[1]
  pIC50: < 5.00
